# Assay outcomes deposited in PubChem by The Scripps Research Institute Molecular Screening Center.
# Rows were chosen to be rich in hits. Some 1.9% of all compounds tested hit in one or more screens of this group.
# CHRM4 agonist: agonists of human muscarinic M4 receptor (CHRM4); activation, % at 3 µM; 0.14% of 360,000 active; AID 624127; CHO-K1 hM4/Gqi5, Fluo-8 calcium fluorescence; vehicle 0%, full acetylcholine response 100%;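 active = activation above the run mean over all test wells plus 3 SD, cut at about 32% in these data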;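 note: peak over basal fluorescence ratio per well then scaled between controls; 0% = DMSO wells and 100% = acetylcholine at EC100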
# CHRM4 PAM: potentiates acetylcholine response at human M4 receptor. P08173. CHO-K1 hM4/Gqi5, Fluo-8 calcium fluorescence, ACh EC20; 0% = ACh EC20, 100% = maximal ACh. activation, % at 3 µM. 0.4% of 360,000 active;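 active = activation above its plate's cutoff, the mean activation of sample wells plus 3 SD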
# CHRM5 agonist: agonists of human muscarinic M5 receptor (CHRM5). 0.19% of 360,000 active. P08912. CHO-K1 hM5 cells, Fluo-8 calcium fluorescence; 0% DMSO wells, 100% maximal acetylcholine response. AID 624037. activation, % at 3 µM;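 active = activation above the run's mean over test compounds plus 3 SD, cut at about 23% in these data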;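 note: signal is peak over basal fluorescence ratio across the kinetic read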
# Target sequence (P08912 whole entry, looked up): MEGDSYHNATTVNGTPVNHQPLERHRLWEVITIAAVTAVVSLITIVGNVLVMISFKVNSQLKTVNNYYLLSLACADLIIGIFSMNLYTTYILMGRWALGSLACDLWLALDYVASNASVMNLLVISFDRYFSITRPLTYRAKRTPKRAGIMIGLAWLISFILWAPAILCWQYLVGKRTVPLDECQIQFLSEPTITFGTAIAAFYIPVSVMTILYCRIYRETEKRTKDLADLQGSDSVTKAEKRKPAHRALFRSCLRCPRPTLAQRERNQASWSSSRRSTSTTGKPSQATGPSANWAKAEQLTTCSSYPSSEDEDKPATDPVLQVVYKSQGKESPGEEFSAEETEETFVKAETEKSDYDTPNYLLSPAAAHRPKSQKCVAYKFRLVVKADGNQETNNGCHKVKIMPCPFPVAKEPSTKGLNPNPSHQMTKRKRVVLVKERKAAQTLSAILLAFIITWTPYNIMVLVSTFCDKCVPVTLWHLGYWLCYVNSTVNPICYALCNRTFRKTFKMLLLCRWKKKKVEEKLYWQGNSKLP
# CHRM5 PAM: potentiates acetylcholine response at human M5 receptor; activation, % at 3 µM; CHO-K1 hM5, Fluo-8 calcium, ACh EC20 PAM; 0% = ACh EC20, 100% = ACh EC100; P08912; 0.3% of 360,000 active;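 active = activation above the run cutoff, the mean activation of all test compounds plus 3 SD, cut at about 18% in these data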
#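 system = human M5 receptor in CHO-K1 cells | reagent = EC20 acetylcholine as agonist stimulus | compound dosing = single-point, 3 µM nominal | incubation = Fluo-8 loading 80 min at 37 °C plus 30 min room temperature | detection = Fluo-8 calcium dye fluorescence, kinetic read | benchmarks = low control EC20 acetylcholine (0%), high control EC100 acetylcholine (100%)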
# CHRM5 antagonist: blocks acetylcholine activation of human M5 receptor; P08912; CHO-hM5 cells, Fluo-8 calcium fluorescence, ACh EC80; inhibition, % at 3 µM; 0.59% of 360,000 active;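 active = inhibition above a per-plate cutoff, the mean of that plate's test compounds plus 3 SD, cut at about 27% in these data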;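 note: 0% = acetylcholine EC80 with DMSO and 100% = DMSO without agonist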
# CHRM4 antagonist: antagonists of human muscarinic M4 receptor (CHRM4); 0.73% of 360,000 active; CHO-hM4 cells, ACh EC80, Fluo-8 calcium fluorescence; inhibition, % at 3 µM; P08173;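 active = inhibition above its plate's cutoff, the mean inhibition of sample wells plus 3 SD, cut at about 27% in these data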;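 note: 0% = acetylcholine EC80 with DMSO and 100% = DMSO without agonist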
# An asterisk follows results filed as active.
SMILES,CHRM4 agonist,CHRM4 PAM,CHRM5 agonist,CHRM5 PAM,CHRM5 antagonist,CHRM4 antagonist
Cc1cc(C)nc(NS(=O)(=O)c2ccc(NC(=O)C(C)C)cc2)n1,-3,-12,3,4,6,62*
CC1CC(C)CN(S(=O)(=O)c2cccc3nsnc23)C1 (stereo not drawn),0,21*,-2,6,-9,-10
O=c1cc(O)c2c(=O)[nH]c(=O)n(-c3ccccc3)c2[nH]1,2,16*,-5,-3,5,8
COc1ccc(N=C2C(=O)Nc3ccccc32)cc1,0,-1,2,0,3,4
Nn1c(SCc2cccc(F)c2)nnc1-c1cccnc1,18,-13,1,-18,15,-1
NC(=O)c1ccc(N2CCN(S(=O)(=O)c3ccccc3)CC2)c([N+](=O)[O-])c1,16,-18,11,-26,29*,19
Cc1ccc(C)c(N2CCN(S(=O)(=O)c3ccc4c(c3)NC(=O)CO4)CC2)c1,-1,-9,-3,2,-7,-19
Oc1ccc(Nc2nc3ccccc3nc2Nc2ccc(O)cc2)cc1,4,-12,4,-7,5,27*
Nc1nc(N)c(N=O)c(Nc2cccc(Cl)c2)n1,7,5,45*,-1,-7,-9
CCCCC(=O)N(C)c1c(C)nc2ccc(C(=O)N(C)CCN(C)C)cn12,1,-1,1,-2,2,-3
CCCCC(O)(CCN1CCOCC1)c1ccc(Cl)cc1 (stereo not drawn),0,-34,-11,-21,32*,68*
Cc1cc(NC(=O)c2cccc(S(=O)(=O)N3CCCCCC3)c2)no1,2,10,3,-3,-1,-5
CCc1c(-c2ccc(Br)cc2)ncn1Cc1cccc(-c2ccccc2)c1,3,-17,-6,-20,72*,50*
N#CC1=C(N)Oc2cc(O)ccc2C1c1ccc(Br)s1 (stereo not drawn),14,0,29*,-21,9,-10
CC(C)c1ccc(/C=C/C(=O)NC(=S)Nc2ccc(CN3CCOCC3)cc2)cc1,3,-14,-8,-18,41*,14
CC1(C)Cc2c(cnn2-c2ccc(F)cc2)C(NC(=O)CCCN2CCCCC2=O)C1 (stereo not drawn),0,-3,4,2,-8,3
Nc1c(C(=O)CSc2n[nH]c(-c3ccccc3)n2)c(=O)[nH]c(=O)n1C1CC1,2,23*,5,2,-1,3
OCCN(CC#CC(O)(c1ccccc1)c1ccccc1)CCO,1,4,-19,-3,7,-9
COc1cc(-n2c(=O)c3ccccc3n(Cc3ccccc3)c2=O)cc(OC)c1OC,0,2,3,30*,30*,-2
c1ccc(NCCC2OCC3(CO2)COC(CCNc2ccccc2)OC3)cc1 (stereo not drawn),5,-2,-1,-8,29*,-3
Cc1ccn2c(NC(=O)c3ccccc3)c(-c3cccs3)nc2c1,17,-4,4,-10,2,5
CCN(CC)S(=O)(=O)c1ccc(C(=O)NCC(c2cccs2)N2CCOCC2)cc1 (stereo not drawn),-1,-16,1,4,-4,39*
COc1ccc(C(CNC(=O)c2ccc(NS(=O)(=O)c3cccc([N+](=O)[O-])c3)cc2)N2CCOCC2)cc1 (stereo not drawn),1,-5,-4,-5,7,8
Cc1cccc(-n2c(C)cc(/C=C3\C(=N)N4N=C(CC(C)C)SC4=NC3=O)c2C)c1,0,-8,-8,-6,5,3
CN1CCN([C@H]2CS(=O)(=O)N[C@@H]2COCc2ccccc2)CC1,0,-2,-1,-2,-1,1
SMILES,CHRM4 agonist,CHRM4 PAM,CHRM5 agonist,CHRM5 PAM,CHRM5 antagonist,CHRM4 antagonist
Cn1cc(Cl)c(C(=O)Nc2nc3ccc([N+](=O)[O-])cc3s2)n1,0,9,0,22*,14,-4
Cc1ccc(C(=O)COC(=O)[C@@H](NC(=O)c2ccco2)C(C)C)s1,0,4,0,0,20,-4
O=C(Nc1ccc(OC(F)F)cc1)c1cc(S(=O)(=O)N2CCOCC2)ccc1F,4,-4,-3,-2,-2,-4
Cc1nn(CC(=O)NCCCc2ccccc2)c(=O)c2cc3occc3n12,0,15,-3,7,-9,-23
Cc1c(C(=O)NCc2ccc3c(c2)OCO3)oc2ccc(S(=O)(=O)N3CCCC3)cc12,15,-8,2,-15,11,7
O=C1CN(C(=O)COC(=O)c2ccccc2O)c2ccccc2N1,1,1,2,2,-3,-4
Cc1ccc(NS(=O)(=O)c2ccc(C(=O)OCC(=O)Nc3cc(C)on3)cc2)cc1,19,-5,26*,2,4,7
Cc1c(C(=O)NCCC2=CCCCC2)oc2ccc(S(=O)(=O)N3CCC4(CC3)OCCO4)cc12,15,-22,1,-18,22,34*
CC(C)N(CC#CC(O)(c1ccccc1)c1ccccc1)CCO,1,-18,-10,-19,42*,42*
CCc1nc2ccc(C(=O)Nc3ccc4c(c3)OCC(=O)N4)cn2c1N(C)Cc1nccn1C,1,3,-8,1,11,-4
CCCn1c(C(=O)OC)cc2c1ccn2-c1ccc(F)cc1,-1,7,11,19*,-11,-18
CC1=Nn2c(nnc2-c2cc(-c3ccccc3)n[nH]2)SC1,1,11,-4,3,-5,-14
COc1ccc2nc(SCC(=O)Nc3ccc(S(=O)(=O)Nc4nccc(C)n4)cc3)[nH]c2c1,1,23,4,2,14,35*
Cc1cccc(C)c1NC(=O)[C@@]1(CC(=O)O)CC(/C=C/c2ccccc2)=NO1,3,14*,-4,1,-4,-23
O=C(COc1ccccc1)NC1CCCCC1,1,10,-1,-3,3,0
Cc1ccc(Oc2ncccc2C(=O)NCC(=O)O)cc1,0,0,0,21*,0,-11
Nc1nc(N)c(Br)c(Nc2ccc(Cl)c(Cl)c2)n1,4,23,25*,29*,0,-20
COc1cc(-c2n[nH]c(=S)n2/N=C/c2cccn2C)cc(OC)c1OC,51*,-39,50*,-18,17,7
CCN1CCN(C(=O)Cn2cnc3sc(C)c(S(=O)(=O)N4CCN(c5ncccn5)CC4)c3c2=O)CC1,1,7,-4,-7,-2,0
CCN1C[C@@H]2[C@@H]3C(=O)N(Cc4ccccc4)C(=O)[C@@H]3[C@](C)(C1=O)N2C(=O)c1ccc(Cl)cc1,6,-2,-1,-6,12,1
Cc1ccccc1OCC(=O)NCCCNC(=O)c1ccccn1,1,16*,-2,4,-3,-15
